Assay results of several laboratories.
PDE3A: cGMP-inhibited 3',5'-cyclic phosphodiesterase 3A (PDE3A, Homo sapiens, UniProt Q14432)
LRRK2: Leucine-rich repeat serine/threonine-protein kinase 2 (LRRK2, Homo sapiens, UniProt Q5S007)
MAPK14: Mitogen-activated protein kinase 14 (MAPK14, Homo sapiens, UniProt Q16539)
HTR1A: 5-hydroxytryptamine receptor 1A (HTR1A, Homo sapiens, UniProt P08908)

| Structure (SMILES) | target | read-out | mode | technique | IC50 [nM] |
| --- | --- | --- | --- | --- | --- |
| COc1ccc2c(Oc3ccc4c(C(=O)Nc5ccccc5N)cccc4c3)ccnc2c1 | Macrophage-stimulating protein receptor (MST1R, Homo sapiens, UniProt Q04912) | enzyme activity | inhibitor |  | > 500 |
| Cc1cnc(-c2ccc(-c3ccc(NC(=O)Nc4c(F)cc(F)cc4F)cc3F)c3c2C(=O)NC3)[nH]1 | Serine/threonine-protein kinase PLK4 (PLK4, Homo sapiens, UniProt O00444) | enzyme activity | inhibitor |  | 4.8 |
| Cc1nn2c(-c3c(C)nn(C)c3-c3ccc(C(F)(F)F)cc3)nc(CO)c2c(=O)[nH]1 | PDE3A | enzyme activity | inhibitor |  | 11800 |
| N#Cc1ccc(COc2cccc(C3CCN(Cc4nc5ccc(C(=O)O)cc5n4C[C@@H]4CCO4)CC3)n2)c(F)c1 | PDE3A | enzyme activity | inhibitor |  | 2300 |
| CCCCCCOC(=O)c1ccccc1C(=O)c1ccc(N(CC)CC)cc1O | Estrogen receptor (ESR1, Homo sapiens, UniProt P03372) | reporter gene | antagonist |  | 4760 |
| CC/C(=N\NC(=O)C(C)Nc1ccccc1)c1ccc(O)c(C)c1O (stereo not drawn) | cAMP-dependent protein kinase catalytic subunit beta (PRKACB, Homo sapiens, UniProt P22694) | enzyme activity | inhibitor |  | 24.9 |
| CN1CCN(c2ccc(Nc3ncc4cc(C#N)c(=O)n(C5CCCC5)c4n3)cc2)CC1 | Casein kinase I isoform epsilon (CSNK1E, Homo sapiens, UniProt P49674) | enzyme activity | inhibitor |  | 5490 |
| CC(Cc1ccc(O)c(O)c1)C(C)Cc1ccc(O)c(O)c1 (stereo not drawn) | LRRK2 | enzyme activity | inhibitor | radiometric | 456 |
| Cc1cc(C)nc(NC(=S)N2CCN(c3ccncc3)CC2)c1 | MAPK14 | enzyme activity | inhibitor | ADP detection | 100 |
| CN(CCCCNC(=O)c1cc2ccccc2[nH]1)[C@@H]1Cc2cccc3[nH]c(=O)n(c23)C1 | HTR1A | ligand displacement |  | radioligand | 137 |
| CC(C)(C)n1nc(-c2cnc3cc(OC4CC4)ccc3c2)c(C(N)=O)c1N | Death-associated protein kinase 3 (DAPK3, Homo sapiens, UniProt O43293) | cell-free assay |  |  | > 10000 |
| Cn1c(=O)c([N+](=O)[O-])c(Cl)c2ccccc21 | Adenylate cyclase type 1 (Homo sapiens, UniProt Q08828) | cAMP |  |  | 300 |
| O=c1ccc2cc(O)c(O)cc2o1 | Leucine-rich repeat serine/threonine-protein kinase 2 (LRRK2, Homo sapiens, UniProt Q5S007, G2019S) | enzyme activity | inhibitor | radiometric | 358 |
| CC(C)(C)n1nc(-c2ccc3nc(OC4CC4)ccc3c2)c(C(N)=O)c1N | MAPK14 | cell-free assay |  |  | > 10000 |
| COc1ccc(C2=NN(C3CCCCCC3)C(=O)[C@@H]3CC=CC[C@H]23)cc1-c1ccc(C(N)=O)cc1 (relative stereo) | PDE3A | enzyme activity | inhibitor |  | 7940 |
| COCCOCOc1ccc(C(=O)/C=C/c2ccc(C(=O)O)cc2)cc1C12CC3CC(CC(C3)C1)C2 | Inhibitor of nuclear factor kappa-B kinase subunit beta (IKBKB, Homo sapiens, UniProt O14920) | enzyme activity | inhibitor | TR-FRET | 16700 |
| CNc1nc(C)nc(N[C@H]2CCC[C@@H](C(=O)NCc3ccc(C#N)cc3C(F)(F)F)C2)n1 | Bifunctional epoxide hydrolase 2 (Ephx2, Rattus norvegicus, UniProt P80299) | enzyme activity | inhibitor |  | 2.9 |
| COc1cc2c(cc1OC)-c1c/c(=N\c3c(C)cc(C)cc3C)n(C)c(=O)n1CC2 | PDE3A | enzyme activity | inhibitor | FP | 0.067 |
| CC1Cc2ccccc2N1C(=O)NCCCCN(C)[C@@H]1Cc2cccc3[nH]c(=O)n(c23)C1 (mixture of isomers) | HTR1A | ligand displacement |  | radioligand | 25.6 |
| N#C/C(=C\c1ccc(O)c(O)c1)C(=O)OC/C=C/c1ccccc1 | LRRK2 | enzyme activity | inhibitor | radiometric | 619 |
| Cc1nccc2c1c(=O)n(C)c1cc(OC[C@@H](N)CC(C)C)c(C#N)cc21 | Alpha-2C adrenergic receptor (ADRA2C, Homo sapiens, UniProt P18825) | cell-free assay |  |  | > 30000 |
